# dFosB act-1: activators of delta FosB homodimer, primary screen, biochemical, fluorescence polarization, TAMRA-CDK5 oligo, single point | Protein FosB (Mus musculus), P13346 | purified delta FosB; percent of positive-control signal above neutral wells | activation, % at 25 µM | 0.99% of 340,000 active;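 active = mean activation above about 17%, with every replicate also reaching it, limit read from the data, passing the limit was not always enough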
# Target sequence (P13346 whole entry, looked up): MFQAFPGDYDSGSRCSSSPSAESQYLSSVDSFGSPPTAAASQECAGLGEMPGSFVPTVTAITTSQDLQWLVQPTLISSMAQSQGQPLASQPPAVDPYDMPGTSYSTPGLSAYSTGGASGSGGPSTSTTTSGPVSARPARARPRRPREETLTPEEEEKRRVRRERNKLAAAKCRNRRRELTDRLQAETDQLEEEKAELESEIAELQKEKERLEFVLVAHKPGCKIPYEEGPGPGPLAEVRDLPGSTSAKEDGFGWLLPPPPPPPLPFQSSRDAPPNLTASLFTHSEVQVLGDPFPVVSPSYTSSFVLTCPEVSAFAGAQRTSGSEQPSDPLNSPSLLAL
# INS-1E GSIS act: GLuc luminescence reporter in INS-1E cells, primary screen for activators of glucose-dependent secretion of insulin; INS-1E GLuc reporter insulin secretion, 2-3 h; activation, % at 16.6 µM; 0.61% of 370,000 active;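 active = lowest replicate activation of at least 40%, so every replicate reaches that level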;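 note: 0% = median of neutral control wells and 100% = median of IBMX positive control wells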
# HIV Env fusion: inhibitors of HIV-1 Env-driven cell-cell fusion, primary screen, HeLa-JRFL effector, CEM21 target cells, luciferase; inhibition, % at 12.3 µM; 1.1% of 360,000 active; AID 651610, 2012;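 active = mean replicate inhibition score of at least 50 and every replicate individually at or above 50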;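 note: 0% = plate neutral controls and 100% = maraviroc near 300 nM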
# CDK5 p35 inh: inhibitors of human CDK5/p35 kinase, primary screen, biochemical, single concentration; Recombinant CDK5/p35, ADP-Glo luminescence, 60 min; AID 488839, 2010; Cyclin-dependent kinase 5 (Homo sapiens) + Cyclin-dependent kinase 5 activator 1 (Homo …; inhibition, % at 10 µM; 0.01% of 330,000 active;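 active = highest replicate inhibition of at least 50% and at least 75% of replicates reaching 50%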;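 note: plate controls were DMSO neutral control for no effect and GW8510 at 10 µM for full effect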
# PAX8 reporter: inhibitors of PAX8-driven TPO luciferase reporter, primary screen, RMG-I cells, single concentration | SteadyGlo, 24 h | inhibition, % at 12.6 µM | 1.2% of 360,000 active;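 active = mean replicate inhibition at least 60% with every replicate also reaching 60%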;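 note: luciferase light reporting Pax8 driven TPO promoter activity; plate controls were median of neutral control wells for no effect and mitoxantrone controls for full effect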
# Cneo AK release: Cryptococcus neoformans cell lysis inducers, primary screen, AK release luminescence, single concentration | 0.2% of 360,000 active | AID 651654, 2012 | lysis activity, % at 15 µM | C. neoformans lysis, adenylate kinase release luminescence, 4 h; normalised: neutral wells 0, clomiphene wells 100;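 active = mean lysis activity across replicates of at least 80%, whatever share of replicates individually reach that level; inactive = mean lysis activity below 80%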
#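 Signal: Adenylate kinase release luminescence | Assay system: Log-phase Cryptococcus neoformans yeast cells | Input: Cells at 5 × 10^6 per mL | Buffer or medium: Fresh YPD growth medium | Compound: Single dose | Schedule: Static 4 h at 37 °C with compound, 1 h detection | Controls: Clomiphene | Read-out: Luminescence rise reflecting yeast cell lysis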
# dFosB act-2: activators of mouse delta FosB DNA binding, confirmation, biochemical, fluorescence polarization, TAMRA-CDK5 oligo, cherry-picked samples | shares compounds with dFosB act-1 | purified delta FosB; normalised: neutral wells 0, positive control 100 | activation, % at 24.9 µM | 2,400 tested, under 10 active | AID 588690, 2011;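 active = highest replicate activation at or above 34% and every replicate reaching that threshold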;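 note: higher polarization means more probe DNA bound by delta FosB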
# * marks the source's active call; other numbers are inactive results; . = no result shown; ! = a repeat was not active; [ ] = dose if it differs, or a comment. Rows were chosen to be rich in hits. Some 2.9% of all compounds tested hit in one or more screens of this group.
SMILES,dFosB act-1,INS-1E GSIS act,HIV Env fusion,CDK5 p35 inh,PAX8 reporter,Cneo AK release,dFosB act-2
CN(C)CC(=O)Nc1ccc2c(c1)[C@H]1C[C@H](CC(=O)N3CCN(C)CC3)O[C@@H](CO)[C@H]1O2,.,1,.,.,-3,-1,.
CO[C@H]1CC[C@H]2CCN(C)C(=O)[C@H](C)CN(C)C(=O)c3cccc(C#N)c3OC[C@H]1O2,.,-2,26[16.7 µM],.,9,48,.
C[C@H]1CN([C@@H](C)CO)C(=O)c2cc(-c3cccnc3)cnc2O[C@H]1CN(C)C(=O)c1ccccc1F,.,22,-6[16.7 µM],.,.,-5,.
O=C(Nc1nnc(Cc2ccc(F)cc2)s1)Nc1ccccc1F,27*,.,6,0,-10,0,7
COc1cc(SC)ccc1C(=O)Nc1ccc(Br)cn1,-4,.,-11,1,3,-10,.
C[C@@H]1CN([C@H](C)CO)C(=O)c2cc(NS(C)(=O)=O)ccc2O[C@@H](C)CCCCO[C@@H]1CN(C)C(=O)c1ccncc1,.,-3,16[16.7 µM],.,.,1,.
C[C@@H]1CN([C@@H](C)CO)C(=O)c2cc(NC(=O)Nc3ccc(F)cc3)ccc2O[C@@H](C)CCCCO[C@H]1CN(C)Cc1ccc(C(=O)O)cc1,.,12,-1[16.7 µM],.,-8,0,.
O=C(NCC(=O)N(c1ccc2c(c1)OCO2)C(C(=O)NC1CCCC1)c1cccs1)c1ccco1 (stereo not given),50*,.,-20,-1,.,0,2
O=C(Nc1nc(-c2ccc(F)cc2)cs1)c1cccnc1,34*,8,-19,2,-15,-1,1
COc1ccc(NC(=O)N(C)C[C@H]2Oc3ccc(NC(=O)CCC(F)(F)F)cc3C(=O)N([C@H](C)CO)C[C@H]2C)cc1,.,10,4[16.7 µM],.,-5,47,.
Cc1ccc(C(C)C)c(OCC(=O)NCC(c2cccs2)N2CCOCC2)c1 (stereo not given),-6,-28,-16,2,8,-1,.
Cc1cc(C)c2c(N)c(C(=O)c3ccc(Cl)c(Cl)c3)sc2n1,37*,7,-3,-6,-9,.,4
CN1CCN(Cc2nc3ccccc3c(=O)n2Cc2nc(-c3ccc4ccccc4c3)cs2)CC1,27*!,2,11,0,17,.,3
OCCNc1nc(Nc2ccc(O)cc2)nc2ccccc12,19*,.,-20,0,6,0,3
C#CCOCCOCCOCCNc1nc(N2CCN(C(=O)C([C@@H](C)O)n3cc([C@@H](N)CCCCN)nn3)CC2)nc(N2CCN(C(=O)[C@H](CO)n3cc([C@@H](N)C(C)C)nn3)CC2)n1 (stereo not given in full),31*,2,-22,2,-6,-1,1
COc1cc2ccccc2cc1C(=O)N(CCN(C)C)c1nc2c(F)cc(F)cc2s1,35*,-65,1,1,-7,-7,6
NC(=O)c1ccc(NC(=O)COC(=O)c2cc3ccccc3cc2O)cc1,36*,27,5,0,13,-1,1
O=c1c2ccccc2sn1-c1ccc(Cl)cc1,.,8,22,.,-86,-5,.
CCC(=O)N1CC(=O)N2[C@H](CO)[C@@H](c3ccc(C#CC4CCCC4)cc3)[C@@H]2C1,.,16,.,.,-16,.,.
O=C(c1cc2ccccc2o1)N(Cc1nnc(-c2ccccc2Cl)o1)C1CC1,-6,-5,-23,3,0,-4,.
CCCNC(=O)C[C@H]1CC[C@H]2[C@@H](COC[C@H](O)CN2C(=O)Nc2ccc3c(c2)OCO3)O1,.,-7,.,.,-24,-1,.
CN(C)C(=O)C[C@H]1C[C@H]2c3cc(NS(=O)(=O)c4ccc(F)cc4)ccc3O[C@H]2[C@@H](CO)O1,.,7,-21[16.7 µM],.,-25,0,.
Nc1nonc1-n1nnc(C(=O)N/N=C/c2cccc(F)c2)c1-c1ccc2c(c1)OCO2,37*,-10,5,0,0,-2,3
Cc1nn(C)cc1NC(=O)C[C@@H]1CC[C@H]2[C@@H](COc3ccc(NC(=O)C4CCOCC4)cc3C(=O)N2C)O1,.,6,5[16.7 µM],.,-21,3,.
CCc1ccc(-n2nnnc2SCC(=O)Nc2ccc(NC(C)=O)cc2)cc1,18*,-5,1,1,7,0,8
SMILES,dFosB act-1,INS-1E GSIS act,HIV Env fusion,CDK5 p35 inh,PAX8 reporter,Cneo AK release,dFosB act-2
O=C(Nc1cccc(Cl)c1)N1C[C@@H]2[C@H](c3ccccc31)[C@H](CO)N2CC1CCOCC1,.,1,.,.,14,-7,.
Cc1ccc(S(=O)(=O)Nc2cccc3c2O[C@@H](CN(C)C(=O)NC(C)C)[C@@H](C)CN([C@H](C)CO)C3=O)cc1,.,-8,.,.,-8,0,.
CN1CCN(c2ccc(-c3cccc(NC(=O)COc4ccc(Cl)cc4Cl)c3)nn2)CC1,28*,5,-273,1,-80,.,1
Cc1ccc2nc(NC(=O)CNS(=O)(=O)c3ccc(Br)s3)sc2c1,19*,-6,-4,-8,.,0,-5
O=C(COc1ccccc1)Nc1nc2cc3c(cc2s1)OCO3,28*,-3,-17,2,-14,-1,1
Cc1noc(C)c1NC(=O)Nc1ccc2c(c1)CC(=O)N([C@@H](C)CO)C[C@@H](C)[C@H](CN(C)Cc1ccccc1)O2,.,7,-11[16.7 µM],.,14,-4,.
COC(=O)c1ccc(C2C(Oc3ccc(OC)cc3)C(=O)N2CCc2ccc(F)cc2)cc1 (stereo not given),23*,113*,.,1,.,.,-1
O=C(Nc1ccc2c(c1)COC2=O)c1ccc(Cl)c(Cl)c1,38*,18,-166,0,-65,0,6
Cc1cccc(NC(=O)COC(=O)c2n[nH]c3ccccc23)c1C,25*,4,4,1,0,-1,7
CCOCc1nnc(NC(=O)c2cc(OC)c(OC)c(OC)c2)s1,-14,-6,8,-2,-12,-3,.
COc1ccccc1NC(=O)N1CCCCN2[C@H](C1)[C@@H](c1ccc(-c3ccc(C)cc3)cc1)[C@@H]2CO,.,-2,.,.,.,.,.
COc1cccc(-c2cc(NC=O)c3ncc(-c4ccc(OC)c(OC)c4)n3c2)c1,.,-19,-181,.,17,-2,.
O=C(Cc1ccccc1)Nc1ccc2oc(-c3cccnc3)nc2c1,22*,.,.,0,.,2,1
Cc1ccc(C(Sc2ccccc2)C(Cn2cncn2)C(=O)c2ccccc2)cc1 (stereo not given),24*,.,.,1,.,0,0

# Screening results from PubChem BioAssay.
